Screening results: PubChem, Broad Institute
ERp5 block: inhibitors of human ERp5; Q15084; ERp5 insulin aggregation, absorbance 650 nm, 90 min; inhibition, % at 9.99 µM; 350,000 compounds, 0.05% hits; AID 651711;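 active means mean replicate inhibition above about 25%, with every replicate also reaching it, limit read from the data, passing the limit was not always enough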
SIRT5 inh: sirtuin-5 (human) deacylase inhibition. Purified SirT5, succinyl-peptide AMC, trypsin-coupled fluorescence. inhibition, % at 15 µM. 330,000 compounds, 1.1% hits. AID 652115; in the data active means inhibition above about 15%
Target sequence (Q9NXA8 whole entry, looked up): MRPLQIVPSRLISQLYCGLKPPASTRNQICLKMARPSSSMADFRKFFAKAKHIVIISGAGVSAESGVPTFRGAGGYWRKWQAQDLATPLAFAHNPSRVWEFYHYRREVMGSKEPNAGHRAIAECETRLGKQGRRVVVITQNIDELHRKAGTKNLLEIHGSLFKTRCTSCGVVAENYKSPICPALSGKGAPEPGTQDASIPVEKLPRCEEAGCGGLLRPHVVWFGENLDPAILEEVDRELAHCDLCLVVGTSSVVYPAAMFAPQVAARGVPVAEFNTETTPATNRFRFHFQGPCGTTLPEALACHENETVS
FN deposit inh: fibronectin deposition inhibition; AH1F fibroblasts, Alexa488-fibronectin deposition fluorescence, overnight; 350,000 compounds, 0.086% hits; inhibition, % at 12.6 µM;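 active means mean inhibition across replicates of 30% or more, regardless of how many single replicates reach that level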
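Assay system: AH1F fibroblasts assembling fluorescent fibronectin matrix; Amount: 10000 AH1F cells per well; Buffer or medium: DMEM, 2% serum; Probe or stimulus: Alexa488-fibronectin, 24 nM final in well; Doses: single compound dose, delivered by pin transfer; Incubation: 1 h adhesion, overnight exposure; Measured by: fluorescence 485/525 nm; Read-out: fibronectin deposition inhibition.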
PDI turbidity: inhibitors of human protein disulfide isomerase | P07237 | PDI insulin aggregation turbidity, A650, 90 min | inhibition, % at 10 µM | 350,000 compounds, 0.052% hits | AID 588391;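 active means mean inhibition across replicates of 30% or more, whatever share of single replicates reach that level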
MLL AF4-AF9 inh: blocks AF4 peptide binding to human AF9. AlphaScreen, biotin-AF4 peptide binding to FLAG-AF9. inhibition, % at 10 µM. 350,000 compounds, 0.47% hits. AID 651704;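 active means every replicate reaching a set inhibition limit, whatever the replicate mean, cut at about 25% in these data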
Hits are given with their value; . = inactive; ? = inconclusive; / = not tested or not shown. Compounds with a hit are over-represented: about 1.3% of the library has one in this group of screens.

SMILES	ERp5 block	SIRT5 inh	FN deposit inh	PDI turbidity	MLL AF4-AF9 inh
Cc1cc(C)c(S(=O)(=O)/N=C2/C=C(Sc3ncn[nH]3)C(=O)c3ccccc32)cc1C	/	/	39	.	/
O=S(=O)(c1ccc(N2CCC(c3ccc(Cl)cc3)=N2)cc1)N(CCO)CCO	.	.	.	.	/
O=C(NCc1ccccn1)C(=O)NN=C1CCCCCCCCCCC1	.	.	/	.	.
O=C(COC(=O)Cc1c(F)cccc1Cl)Nc1nnc(-c2ccccc2)o1	.	.	.	.	.
CCOc1cc(/C=N/Nc2ccc(S(=O)(=O)Nc3ccccc3C(=O)O)cc2[N+](=O)[O-])cc(Cl)c1O	.	/	.	.	.
CN(c1ccccc1)c1ccc(/C=C/[N+](=O)[O-])cc1	.	.	.	.	.
Cc1cc([N+](=O)[O-])nn1CCCC(=O)Nc1sc2c(c1C(N)=O)CCC(C)C2 (stereo unspecified)	.	.	.	.	27.9
Cc1ccc(C(=O)OCn2ncc(Cl)c(Cl)c2=O)cc1	/	/	17	.	/
O=C(Nc1ccccc1N1CCCC1)c1ccc([N+](=O)[O-])o1	.	.	.	.	.
COc1ccc(C(=O)CSc2[nH]c(=O)cc(C(F)(F)F)c2C#N)cc1	.	.	.	.	.
C[C@H](CO)N1C[C@H](C)[C@H](CN(C)S(=O)(=O)c2cccc(F)c2)Oc2ncc(C#CC3CCCCC3)cc2C1=O	.	21	.	/	.
CN(CCc1ccccc1)C(=O)c1ccc(NC(=O)Cc2ccc(NC(=O)C3CCN(C(=O)C4CC4)CC3)cc2)cc1	.	.	.	.	?
Cc1ccc(S(=O)(=O)N(C)C[C@H]2OCCCC[C@H](C)Oc3ccc(NS(=O)(=O)c4ccc(Cl)cc4)cc3C(=O)N([C@@H](C)CO)C[C@@H]2C)cc1	.	24.0	.	/	.
CCC1CN(C(=O)N2CCC(C(=O)NCc3ccccc3C)CC2)c2ccccc2O1 (stereo unspecified)	.	.	.	.	.
COc1ccccc1CNC(=O)COC(=O)c1cc([N+](=O)[O-])ccc1N1CCOCC1	.	.	.	.	.
C[C@@H]1CCCCO[C@@H](CN(C)Cc2ccc(C(F)(F)F)cc2)[C@H](C)CN([C@@H](C)CO)C(=O)c2cc(NS(=O)(=O)c3cccs3)ccc2O1	.	19	/	/	.
O=C(O)c1ccc(Nc2nc(-c3ccccc3)nc3ccccc23)cc1	.	39	.	.	.
COc1cccc(C(=O)Oc2cc3c4c(c2)C(C)=CC(C)(C)N4C(=O)C3=O)c1	.	.	/	.	26
CN(C)CCCNS(=O)(=O)c1ccc(N2CCC(c3ccc(Cl)cc3)=N2)cc1	/	/	41	/	/
COc1ccc(C)cc1N(C)C(=O)Cc1c(C(=O)O)n(C)c2ccccc12	.	29	.	.	.
Cc1cc(C(=O)NCC(c2ccco2)N(C)C)ccc1[N+](=O)[O-] (stereo unspecified)	.	.	.	.	46
CC(=O)N1CCN(C(C)=O)c2ccccc21	.	.	.	.	36
Cc1ccc(C(=O)N/N=C/c2cc(Br)ccc2O)cn1	.	.	.	.	.
C[C@H]1CN([C@@H](C)CO)C(=O)c2cc(/C=C/c3ccccc3)cnc2O[C@H]1CN(C)C(=O)C1CCCCC1	.	.	/	/	.
CCn1cc(C(=O)O)c(=O)c2cnc(N3CCN(C(=S)NC(=O)c4ccc(F)c(F)c4)CC3)nc21	?	.	.	.	.
SMILES	ERp5 block	SIRT5 inh	FN deposit inh	PDI turbidity	MLL AF4-AF9 inh
CNC[C@H]1Oc2c(N)cccc2C(=O)N([C@H](C)CO)C[C@@H]1C	.	3.0	.	/	.
CN(C)c1ccc(-n2cccc2/C=C/[N+](=O)[O-])cc1	.	.	/	.	25
COc1cccc(S(=O)(=O)N2CC3(CN[C@@H](CO)c4c3c3ccc(OC)cc3n4C)C2)c1	.	.	/	/	.
COc1ccc(N2CCC(CNC(=S)Nc3c(C)cc(C)cc3C)C2)cc1 (stereo unspecified)	.	/	.	.	.
CCN(CC)c1nc(N2CCN(CCO)CC2)nc2ccccc12	.	.	.	.	.
O=C(Nc1ccc2c(c1)OCCO2)C1CCCN1S(=O)(=O)c1cccc2cccnc12 (stereo unspecified)	.	/	.	.	.
Cn1c(NCCCO)nc2c1c(=O)n(Cc1ccccc1F)c(=O)n2C	.	39	/	.	/
CC(=O)Nc1ccc(S(=O)(=O)Nc2ccc(-n3cnnn3)cc2)cc1	.	23.3	.	.	.
COc1ccc2c3c(n(C)c2c1)[C@H](CO)NCC31CCN(Cc2cc(F)ccc2F)CC1	.	.	.	/	25.5
C=CCn1ncc(OC)c(Cl)c1=O	.	24	/	.	.
COc1ccc2c3c(n(C)c2c1)[C@H](CO)NCC31CCN(CC2CCCC2)CC1	.	.	/	/	.
C[C@H]1CCCCO[C@H](CN(C)Cc2ccc(C(F)(F)F)cc2)[C@@H](C)CN([C@@H](C)CO)C(=O)c2cc(NS(=O)(=O)c3ccccc3)ccc2O1	.	20	.	/	.
CNc1ccccc1C(C)(C)c1cc(-c2cccc(Br)c2)no1	.	.	/	.	.
Cc1noc(C)c1NC(=O)N(C)C[C@@H]1OCCCC[C@H](C)Oc2ccc(NC(=O)Nc3ccc(C(F)(F)F)cc3)cc2C(=O)N([C@@H](C)CO)C[C@H]1C	.	.	.	/	.
COc1ccc(-c2csc(C(C)(NC(C)=O)c3ccccc3)n2)cc1 (stereo unspecified)	.	.	.	.	.
O=C(Nc1ccc2c(c1)OCCO2)c1coc2ccccc2c1=O	/	/	.	.	/
COc1ccc(NC(=O)Nc2ccc3c(c2)C(=O)N([C@H](C)CO)C[C@@H](C)[C@H](CN(C)CC2CC2)OCCCC[C@H](C)O3)cc1	.	.	.	/	.
COCC(=O)Nc1ccc2c(c1)OC[C@H](C)N(Cc1cncnc1)C[C@H](C)[C@@H](OC)CN(C)C2=O	/	/	.	/	/
CN(C(=O)c1cccc(NC(=O)Cc2ccc(NC(=O)C3CCN(C(=O)C4CCC4)CC3)cc2)c1)C1CCCCC1	.	.	.	.	.
Cc1csc(NC(=O)c2ccc(S(C)(=O)=O)cc2)n1	.	19.3	/	.	.
COc1ccccc1C#Cc1ccc([C@H]2[C@H]3CN(C(=O)C4CCCC4)CCCCN3[C@H]2CO)cc1	.	.	/	/	.
Fc1ccc(-c2nc3ccc(Cl)cn3c2Cc2cccc(F)c2)cc1	.	19	.	/	.
CCN1CCCCC(=N/O)/C(=N/O)CCCC1	.	18	.	.	.
C/C(=N/NS(=O)(=O)c1ccc(C)cc1)c1c(O)c2ccccc2oc1=O	.	28.5	.	.	.
CCN(CC)c1ccc(C(=O)O)cc1	.	.	.	.	.
